Data published in ChEMBL document CHEMBL3414433, “Discovery and profiling of a selective and efficacious Syk inhibitor” (J Med Chem, 2015).

Columns and labels:
[1] = target: T1, Tyrosine-protein kinase receptor UFO (Homo sapiens, UniProt P30530); assay: Competitive binding affinity to human AXL
T1 sequence (P30530 whole entry): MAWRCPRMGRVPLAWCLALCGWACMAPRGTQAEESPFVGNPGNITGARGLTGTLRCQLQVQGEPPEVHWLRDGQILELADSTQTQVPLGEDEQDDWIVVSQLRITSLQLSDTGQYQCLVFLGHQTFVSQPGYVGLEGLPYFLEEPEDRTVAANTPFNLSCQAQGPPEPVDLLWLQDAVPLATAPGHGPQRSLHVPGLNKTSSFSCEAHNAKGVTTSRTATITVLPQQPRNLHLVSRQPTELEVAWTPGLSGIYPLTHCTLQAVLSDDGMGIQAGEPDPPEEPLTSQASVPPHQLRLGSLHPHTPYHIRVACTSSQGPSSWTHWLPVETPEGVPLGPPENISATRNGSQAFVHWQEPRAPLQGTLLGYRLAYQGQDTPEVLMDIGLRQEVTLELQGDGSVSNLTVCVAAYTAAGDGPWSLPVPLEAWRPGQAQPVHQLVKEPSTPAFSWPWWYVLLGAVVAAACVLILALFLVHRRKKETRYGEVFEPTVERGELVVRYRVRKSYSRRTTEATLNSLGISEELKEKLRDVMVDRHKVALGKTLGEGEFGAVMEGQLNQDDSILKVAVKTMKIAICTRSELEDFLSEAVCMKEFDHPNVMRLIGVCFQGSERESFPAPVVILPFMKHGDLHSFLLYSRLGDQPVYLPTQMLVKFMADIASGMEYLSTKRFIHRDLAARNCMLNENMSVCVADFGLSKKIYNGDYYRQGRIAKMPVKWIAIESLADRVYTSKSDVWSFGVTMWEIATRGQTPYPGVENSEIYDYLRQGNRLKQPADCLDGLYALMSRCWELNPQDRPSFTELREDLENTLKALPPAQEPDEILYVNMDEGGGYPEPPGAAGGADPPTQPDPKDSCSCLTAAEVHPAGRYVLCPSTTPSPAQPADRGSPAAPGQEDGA

[2] = target: Tyrosine-protein kinase SYK (Homo sapiens, UniProt P43405); assay: Competitive binding affinity to human SYK
How it was run: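 Kd was then determined for the kinases affected at that concentration.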

[3] = target: Proto-oncogene tyrosine-protein kinase ROS (Homo sapiens, UniProt P08922); assay: Competitive binding affinity to human ROS1
Chain of Proto-oncogene tyrosine-protein kinase ROS (P08922 whole entry): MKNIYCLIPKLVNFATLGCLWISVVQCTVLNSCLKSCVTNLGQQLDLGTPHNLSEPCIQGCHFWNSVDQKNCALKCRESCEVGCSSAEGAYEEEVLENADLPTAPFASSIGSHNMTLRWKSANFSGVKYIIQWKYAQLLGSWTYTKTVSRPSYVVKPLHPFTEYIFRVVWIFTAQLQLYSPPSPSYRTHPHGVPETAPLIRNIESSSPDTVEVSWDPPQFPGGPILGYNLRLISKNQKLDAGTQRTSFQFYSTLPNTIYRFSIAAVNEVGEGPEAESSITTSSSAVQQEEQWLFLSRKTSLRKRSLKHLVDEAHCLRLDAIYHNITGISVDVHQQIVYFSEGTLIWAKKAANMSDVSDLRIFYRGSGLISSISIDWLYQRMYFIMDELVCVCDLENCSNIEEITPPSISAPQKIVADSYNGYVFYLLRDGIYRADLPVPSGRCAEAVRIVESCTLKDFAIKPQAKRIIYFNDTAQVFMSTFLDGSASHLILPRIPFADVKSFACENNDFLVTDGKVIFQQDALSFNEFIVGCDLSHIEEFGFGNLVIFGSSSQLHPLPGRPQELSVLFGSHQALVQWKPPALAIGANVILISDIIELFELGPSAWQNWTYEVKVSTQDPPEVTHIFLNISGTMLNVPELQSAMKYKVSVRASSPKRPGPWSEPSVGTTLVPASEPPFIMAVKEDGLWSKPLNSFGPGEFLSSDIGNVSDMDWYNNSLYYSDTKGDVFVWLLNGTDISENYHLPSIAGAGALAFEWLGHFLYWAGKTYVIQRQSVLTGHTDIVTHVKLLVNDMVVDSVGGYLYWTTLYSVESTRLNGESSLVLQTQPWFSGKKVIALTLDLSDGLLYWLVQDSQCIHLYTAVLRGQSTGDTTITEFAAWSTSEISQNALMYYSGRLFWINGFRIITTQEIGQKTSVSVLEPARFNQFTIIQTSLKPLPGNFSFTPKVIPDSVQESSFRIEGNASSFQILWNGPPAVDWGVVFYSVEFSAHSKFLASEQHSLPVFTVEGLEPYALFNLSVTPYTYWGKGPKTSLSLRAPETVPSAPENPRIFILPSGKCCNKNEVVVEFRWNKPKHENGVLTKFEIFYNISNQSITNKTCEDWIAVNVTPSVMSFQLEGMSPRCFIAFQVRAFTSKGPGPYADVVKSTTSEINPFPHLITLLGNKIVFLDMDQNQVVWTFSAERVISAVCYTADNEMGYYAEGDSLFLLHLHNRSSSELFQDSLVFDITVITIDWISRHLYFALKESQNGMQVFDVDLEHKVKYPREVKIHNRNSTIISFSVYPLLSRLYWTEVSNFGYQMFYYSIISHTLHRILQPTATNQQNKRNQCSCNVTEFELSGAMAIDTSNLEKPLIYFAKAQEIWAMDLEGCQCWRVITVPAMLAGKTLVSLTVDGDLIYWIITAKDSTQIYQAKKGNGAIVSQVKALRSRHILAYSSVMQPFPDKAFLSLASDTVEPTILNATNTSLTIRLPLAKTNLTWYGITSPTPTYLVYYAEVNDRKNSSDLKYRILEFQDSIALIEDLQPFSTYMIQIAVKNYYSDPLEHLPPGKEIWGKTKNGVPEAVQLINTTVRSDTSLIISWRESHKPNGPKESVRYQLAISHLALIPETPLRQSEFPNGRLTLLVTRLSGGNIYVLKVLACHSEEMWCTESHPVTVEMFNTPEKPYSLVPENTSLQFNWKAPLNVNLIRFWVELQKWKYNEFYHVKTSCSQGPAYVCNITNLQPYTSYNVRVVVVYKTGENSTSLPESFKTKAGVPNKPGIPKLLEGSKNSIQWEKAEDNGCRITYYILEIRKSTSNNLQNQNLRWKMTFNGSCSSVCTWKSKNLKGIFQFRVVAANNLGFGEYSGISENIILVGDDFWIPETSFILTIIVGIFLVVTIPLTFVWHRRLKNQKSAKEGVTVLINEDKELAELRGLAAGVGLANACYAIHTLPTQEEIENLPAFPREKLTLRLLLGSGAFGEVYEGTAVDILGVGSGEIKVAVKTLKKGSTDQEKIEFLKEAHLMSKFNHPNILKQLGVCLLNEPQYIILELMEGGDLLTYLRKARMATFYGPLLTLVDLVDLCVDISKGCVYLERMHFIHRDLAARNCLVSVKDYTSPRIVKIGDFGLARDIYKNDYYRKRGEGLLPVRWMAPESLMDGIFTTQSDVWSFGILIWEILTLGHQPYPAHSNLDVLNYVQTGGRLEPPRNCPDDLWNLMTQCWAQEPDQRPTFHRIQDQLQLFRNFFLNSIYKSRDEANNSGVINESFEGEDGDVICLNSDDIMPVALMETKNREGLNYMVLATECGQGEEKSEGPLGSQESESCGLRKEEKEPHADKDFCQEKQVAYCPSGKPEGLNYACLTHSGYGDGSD

[4] = target: T2, Voltage-gated inwardly rectifying potassium channel KCNH2 (Homo sapiens, UniProt Q12809); assay: Inhibition of human ERG by GLP study
T2 sequence (Q12809 whole entry): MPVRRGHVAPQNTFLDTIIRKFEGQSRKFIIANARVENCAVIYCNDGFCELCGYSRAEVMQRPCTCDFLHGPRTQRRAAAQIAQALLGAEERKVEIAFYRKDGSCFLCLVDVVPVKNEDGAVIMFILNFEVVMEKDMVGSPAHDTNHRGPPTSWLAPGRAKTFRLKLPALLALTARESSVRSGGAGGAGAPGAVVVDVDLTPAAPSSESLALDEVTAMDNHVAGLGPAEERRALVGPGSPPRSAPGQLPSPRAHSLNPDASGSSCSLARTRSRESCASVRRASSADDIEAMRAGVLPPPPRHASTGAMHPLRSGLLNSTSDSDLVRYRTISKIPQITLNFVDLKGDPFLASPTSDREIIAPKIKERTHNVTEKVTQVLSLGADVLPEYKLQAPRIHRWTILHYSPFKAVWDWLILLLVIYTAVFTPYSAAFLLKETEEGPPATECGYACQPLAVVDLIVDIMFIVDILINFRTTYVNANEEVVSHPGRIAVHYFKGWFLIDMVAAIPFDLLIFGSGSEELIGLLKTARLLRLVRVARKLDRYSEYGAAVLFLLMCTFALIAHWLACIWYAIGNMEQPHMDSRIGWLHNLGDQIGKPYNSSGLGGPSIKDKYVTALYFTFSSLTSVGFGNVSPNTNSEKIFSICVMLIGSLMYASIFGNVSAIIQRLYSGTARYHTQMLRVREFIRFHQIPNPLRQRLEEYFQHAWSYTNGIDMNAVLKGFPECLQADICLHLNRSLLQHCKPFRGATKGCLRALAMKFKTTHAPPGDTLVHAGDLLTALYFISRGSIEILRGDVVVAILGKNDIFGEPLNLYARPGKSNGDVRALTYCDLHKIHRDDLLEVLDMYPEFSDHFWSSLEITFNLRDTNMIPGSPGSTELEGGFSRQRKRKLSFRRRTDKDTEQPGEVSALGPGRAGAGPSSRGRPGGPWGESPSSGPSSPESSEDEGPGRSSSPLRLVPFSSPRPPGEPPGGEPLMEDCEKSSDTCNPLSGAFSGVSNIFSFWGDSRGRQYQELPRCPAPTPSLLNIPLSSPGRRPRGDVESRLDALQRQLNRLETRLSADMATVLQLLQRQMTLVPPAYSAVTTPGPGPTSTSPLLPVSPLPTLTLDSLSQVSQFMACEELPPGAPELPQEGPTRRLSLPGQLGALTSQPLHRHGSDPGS

Canis familiaris = organism: Canis familiaris; assay: Toxicity in dog assessed as prolongation of QT interval by telemetry study; format: organism-based, Canis lupus familiaris; conditions: in vivo
[5] = target: T3, Tyrosine-protein kinase Mer (Homo sapiens, UniProt Q12866); assay: Competitive binding affinity to human MERTK
T3 sequence (Q12866 whole entry): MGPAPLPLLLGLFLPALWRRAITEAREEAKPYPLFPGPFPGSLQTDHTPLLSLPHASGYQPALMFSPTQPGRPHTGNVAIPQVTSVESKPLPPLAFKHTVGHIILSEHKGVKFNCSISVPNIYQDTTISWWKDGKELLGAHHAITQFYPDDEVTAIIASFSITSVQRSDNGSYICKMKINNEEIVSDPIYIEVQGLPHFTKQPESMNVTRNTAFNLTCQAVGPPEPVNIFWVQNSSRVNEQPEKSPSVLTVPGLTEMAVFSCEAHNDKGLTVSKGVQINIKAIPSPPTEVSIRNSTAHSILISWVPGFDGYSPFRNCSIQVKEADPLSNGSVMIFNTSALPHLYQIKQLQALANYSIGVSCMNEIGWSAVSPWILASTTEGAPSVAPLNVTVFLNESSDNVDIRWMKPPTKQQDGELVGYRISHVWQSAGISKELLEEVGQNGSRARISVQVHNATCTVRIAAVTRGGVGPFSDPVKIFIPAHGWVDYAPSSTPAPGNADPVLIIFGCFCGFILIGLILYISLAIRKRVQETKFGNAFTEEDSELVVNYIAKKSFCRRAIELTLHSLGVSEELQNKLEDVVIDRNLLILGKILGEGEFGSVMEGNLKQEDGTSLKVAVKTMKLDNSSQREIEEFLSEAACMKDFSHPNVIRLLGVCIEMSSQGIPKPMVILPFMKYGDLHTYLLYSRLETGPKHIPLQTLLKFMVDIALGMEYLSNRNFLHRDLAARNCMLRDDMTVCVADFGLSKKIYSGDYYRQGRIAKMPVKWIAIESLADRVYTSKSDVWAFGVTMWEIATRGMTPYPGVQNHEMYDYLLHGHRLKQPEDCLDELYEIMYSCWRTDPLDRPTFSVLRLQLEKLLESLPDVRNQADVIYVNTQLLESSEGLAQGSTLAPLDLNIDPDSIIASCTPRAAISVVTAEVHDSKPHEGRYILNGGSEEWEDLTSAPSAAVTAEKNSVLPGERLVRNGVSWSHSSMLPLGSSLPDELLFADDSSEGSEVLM

[6] = target: T2, Voltage-gated inwardly rectifying potassium channel KCNH2; assay: Inhibition of human ERG expressed in CHO cells by automated Qpatch clamp assay; format: cell-based
[7] = target: Serine/threonine-protein kinase PAK 6 (Homo sapiens, UniProt Q9NQU5); assay: Competitive binding affinity to human PAK6
Chain of Serine/threonine-protein kinase PAK 6 (Q9NQU5 whole entry): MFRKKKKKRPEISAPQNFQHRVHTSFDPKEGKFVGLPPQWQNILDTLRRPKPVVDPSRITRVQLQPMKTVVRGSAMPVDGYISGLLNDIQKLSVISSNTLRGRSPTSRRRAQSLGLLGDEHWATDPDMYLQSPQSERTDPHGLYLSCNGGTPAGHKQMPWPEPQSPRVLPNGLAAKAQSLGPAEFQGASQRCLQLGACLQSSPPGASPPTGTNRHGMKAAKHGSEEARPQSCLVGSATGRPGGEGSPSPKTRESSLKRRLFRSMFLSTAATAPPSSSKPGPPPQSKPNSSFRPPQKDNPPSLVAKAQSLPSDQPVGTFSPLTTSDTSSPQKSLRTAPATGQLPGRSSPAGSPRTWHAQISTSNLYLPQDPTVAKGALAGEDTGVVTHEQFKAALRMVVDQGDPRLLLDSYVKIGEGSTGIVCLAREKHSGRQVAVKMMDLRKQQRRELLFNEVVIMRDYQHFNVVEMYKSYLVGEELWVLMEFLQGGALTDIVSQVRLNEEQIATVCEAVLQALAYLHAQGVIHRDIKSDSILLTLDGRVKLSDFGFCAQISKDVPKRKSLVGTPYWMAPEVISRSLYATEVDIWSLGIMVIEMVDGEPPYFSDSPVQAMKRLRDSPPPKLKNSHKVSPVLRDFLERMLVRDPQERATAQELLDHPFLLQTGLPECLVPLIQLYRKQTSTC

Rattus norvegicus = assay: Dose normalized Cmax in Sprague-Dawley rat at 1 mg/kg, iv and 3 mg/kg, po administered as cassette dosing; format: ADME, organism-based; conditions: in vivo
How it was run: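 Rat PK: i.v. 1 mg/kg in NMP/PEG200 (3:7); p.o. 3 mg/kg in CMC/water/Tween (0.5:99:0.5). Exposure values dose normalized.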

[8] = Drug uptake in blood of Lewis rat collagen-induced arthritis model at 10 mg/kg, po qd administered on day 15 post immunization measured at 8 hrs on day 18; format: ADME, organism-based; design: dose 10 mg/kg, route oral; conditions: read-out: Drug uptake
How it was run: (§1)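 Collagen-arthritic Lewis rats given 3, 10 or 30 mg/kg p.o. once daily from day 15; blood levels measured on day 18 (third day of treatment) at 4, 8 and 24 h after dosing.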

[9] = Drug uptake in blood of Lewis rat collagen-induced arthritis model at 30 mg/kg, po qd administered on day 15 post immunization measured at 4 hrs on day 18; format: ADME, organism-based; design: dose 30 mg/kg, route oral; conditions: read-out: Drug uptake; how it was run: as §1

- Kd [1]: 71 nM
- Kd [2]: 0.64 nM
- Kd [3]: 120 nM
- Kd [5]: 150 nM
- Kd [7]: 110 nM
- Cmax/dose (Rattus norvegicus): 80 nM
- concentration at 8 h [8]: 349 nM
- concentration at 4 h [9]: 2890 nM
Structure (SMILES): NC(=O)c1nnc(N[C@@H]2CCCC[C@@H]2N)nc1Nc1cccc2cc[nH]c12
- IC50 [4]: 5000 nM
- Activity (Canis familiaris): Non-toxic
- IC50 [6]: 25900 nM
